Experimental findings from PubChem BioAssay are described below.

In general, inhibition refers to the change of the read-out against control, counted positive when it falls.

Assay [1] is described as follows: inhibitors of TNFa-induced NFkB p65 translocation, primary screen, imaging, HUVEC, MLSMR starter and 10KST1 sets (AID 438).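 Further: compound added about 3h40 before a 20 min TNFalpha stimulation.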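 On inhibition: signal is the nuclear over cytoplasmic p65 intensity ratio per well.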 As to conditions: HUVEC TNFa-induced p65 nuclear translocation; cell count: measured here: nuclei count (cytotoxicity indicator), at 2.08 µM unless noted; inhibition: at 2 µM, stronger effect = higher value unless noted.
Assay [2] is described as follows: inhibitors of mutant huntingtin aggregation, primary screen, imaging, exon1htt(103Q)mCFP cells, high-content imaging (AID 483;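 active means visual image review flags a hit and inhibition of aggregation exceeds 20%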;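 further: compound exposure lasted 3 days before fixation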;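 on nuclei count: percent of the per-plate median nuclei count of sample wells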). As to conditions: exon1htt(103Q)mCFP cell line, aggregate imaging, at 2 µM; inhibition of aggregation: stronger effect = higher value; nuclei count: measured here: cell count, toxicity.
The nature of assay [3]: inhibitors of E-selectin induction by TNFa, primary screen, imaging, HUVEC, immunofluorescence, MLSMR starter and 10KST1 sets (AID 487;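 active means visually confirmed hit in the image check and inhibition above 20%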;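 on inhibition: signal is fraction of cell area covered by stained E-selectin grains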;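 on nuclei count: 100% = median nuclei count of all wells on the same plate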). Particulars: HUVEC TNFalpha-induced E-selectin immunofluorescence imaging, at 2 µM; inhibition: stronger effect = higher value; nuclei count: measured here: cell number, toxicity.
Assay [4] concerns the target Voltage-gated potassium channel subunit beta-2 (Rattus norvegicus) (UniProt P62483). Description: KvBeta enzyme negative modulators, primary screen, biochemical, NADPH fluorescence (AID 622;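 active means fluorescence slope higher than the sample average by over 3 SD, cut at about -0.22 in these data, passing the limit was not always enough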;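 further: slope of raw intensity against log time taken from 70 to 1610 s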). Particulars: recombinant KvBeta, 4-cyanobenzaldehyde reduction, at 10 µM, stronger effect = higher value.
The target is the same in assay [5]. Description: KvBeta positive modulators, primary screen, biochemical, NADPH fluorescence (AID 623;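 active means NADPH fluorescence slope more negative than the mean of all samples by about 3 SD, 99.7% confidence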;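 further: fluorescence intensity change per second fitted from 20 to 320 s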). As to conditions: Recombinant KvBeta, NADPH fluorescence decrease slope, 10 min; at 10 µM; stronger effect = lower value.
Assay [6] concerns the target Alpha-2C adrenergic receptor (Homo sapiens) (UniProt P18825). Description: modulators of alpha2C/GIRK thallium flux, primary screen, cell-based, HEK293 alpha2C/GIRK1/2 (AID 624;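 active means fluorescence slope after compound addition differing from the mean of all screened samples at 99.7% confidence, in either direction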;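 further: slope of fluorescence ratio to pre-addition baseline per second over 15 to 24 s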). As to conditions: thallium flux BTC fluorescence, at 10 µM, actives lie on both sides.
A short description of assay [7]: inhibitors of Sendai virus-induced IRF3 signaling, primary screen, TLR/RLR signaling modifier project, cell-based, Sendai virus stimulus, luciferase, 10K MLSCN set (AID 602276;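 active means inhibition at or above 50% at 10 µM; inactive means inhibition below 50%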;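 further: firefly luciferase from ISG56 promoter only with Renilla not read in this screen; 0% = Sendai virus plus DMSO and 100% = medium plus DMSO without virus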). Particulars: HEK293 RL24 IRF3 luciferase reporter, at 10 µM, stronger effect = higher value. Background: Reporter assays use an easily measured gene product as a stand-in for the process of interest.

Assay [8] can be described thus: inhibitors of poly I:C-induced TLR3 signaling, primary screen, cell-based, poly I:C stimulus, luciferase, 10K MLSCN set (AID 602277;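 active means inhibition of the reporter signal at or above 50%; inactive means inhibition below 50%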). As to conditions: HEK293-TLR3 RL24 IRF3 luciferase reporter, at 10 µM, stronger effect = higher value.
The target of assay [9] is Muscarinic acetylcholine receptor M4 (Homo sapiens) (UniProt P08173). Put plainly: compounds altering M4/GIRK thallium flux, either direction, primary screen, M4 allosteric agonist project, cell-based, HEK293 M4/GIRK, BTC-AM (AID 625;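 active means fluorescence slope after compound addition differing from the mean of all tested samples at 99.7% confidence, mostly higher but some lower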;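 further: thallium influx through GIRK channels coupled to M4 in HEK293 cells with BTC-AM dye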). As to conditions: at 10 µM, actives lie on both sides. The method, boiled down: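 Material: M4/GIRK1/GIRK2 stable HEK293 cell line. Medium: pH 7.3 thallium assay buffer. Dosing: single compound concentration, 10 µM final. Schedule: 1 h dye loading, 2 min kinetic read. Measured by: kinetic fluorescence with BTC-AM dye. Read-out: post-addition slope, 15–24 s, of baseline-normalized fluorescence. Benchmarks: carbachol and DMSO controls.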

Activity calls are given as the source filed them.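 How the source made its calls, unless noted: active means inhibition above 20% together with a positive visual image hit; inconclusive means visual image hit but inhibition not above 20%; inactive means no visual image hit.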

Chain of Voltage-gated potassium channel subunit beta-2 (Rattus norvegicus) (P62483 whole entry, looked up): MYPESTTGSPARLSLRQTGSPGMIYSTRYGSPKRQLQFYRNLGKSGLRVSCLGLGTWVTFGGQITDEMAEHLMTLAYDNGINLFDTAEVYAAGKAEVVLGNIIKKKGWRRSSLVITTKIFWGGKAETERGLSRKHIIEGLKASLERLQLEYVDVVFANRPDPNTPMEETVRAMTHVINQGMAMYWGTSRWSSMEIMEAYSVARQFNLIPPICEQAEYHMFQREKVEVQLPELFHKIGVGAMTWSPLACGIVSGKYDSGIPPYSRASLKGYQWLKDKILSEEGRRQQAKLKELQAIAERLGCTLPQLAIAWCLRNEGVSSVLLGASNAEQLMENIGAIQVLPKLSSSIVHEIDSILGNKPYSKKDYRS
Chain of Alpha-2C adrenergic receptor (Homo sapiens) (P18825 whole entry, looked up): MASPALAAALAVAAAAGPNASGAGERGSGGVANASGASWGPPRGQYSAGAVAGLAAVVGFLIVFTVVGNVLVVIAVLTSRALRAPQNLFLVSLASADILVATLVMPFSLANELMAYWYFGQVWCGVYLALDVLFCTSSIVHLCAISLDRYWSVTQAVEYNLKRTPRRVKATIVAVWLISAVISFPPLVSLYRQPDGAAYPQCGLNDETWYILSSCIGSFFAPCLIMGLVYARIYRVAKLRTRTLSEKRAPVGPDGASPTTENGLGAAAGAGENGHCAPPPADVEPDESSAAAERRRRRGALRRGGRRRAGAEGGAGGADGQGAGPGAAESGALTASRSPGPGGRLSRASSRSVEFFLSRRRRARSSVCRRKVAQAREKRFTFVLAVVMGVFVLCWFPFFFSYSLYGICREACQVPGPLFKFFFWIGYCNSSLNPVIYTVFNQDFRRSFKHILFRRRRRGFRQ
Chain of Muscarinic acetylcholine receptor M4 (Homo sapiens) (P08173 whole entry, looked up): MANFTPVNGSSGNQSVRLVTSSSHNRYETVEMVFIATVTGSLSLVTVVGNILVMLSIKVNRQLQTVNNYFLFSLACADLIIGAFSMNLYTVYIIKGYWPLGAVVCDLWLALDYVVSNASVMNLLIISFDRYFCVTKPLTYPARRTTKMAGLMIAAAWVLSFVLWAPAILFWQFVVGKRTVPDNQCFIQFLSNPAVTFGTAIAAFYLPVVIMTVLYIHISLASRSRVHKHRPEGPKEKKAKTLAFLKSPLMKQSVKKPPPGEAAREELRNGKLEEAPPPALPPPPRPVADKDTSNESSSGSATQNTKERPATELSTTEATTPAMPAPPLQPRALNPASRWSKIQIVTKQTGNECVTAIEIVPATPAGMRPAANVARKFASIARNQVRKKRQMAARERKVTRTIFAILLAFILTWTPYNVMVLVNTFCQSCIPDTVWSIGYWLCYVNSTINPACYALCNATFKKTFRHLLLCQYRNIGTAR

As for `Cn1c(=O)cc(OCC(=O)N2CCN(C3CCCCC3)CC2)c2ccccc21`, in [1], the cell count came out at 535. Also, the inhibition was -5.5% (inactive) in assay [1], -119% (inactive) in [3], 2.25% (inactive) in assay [7] and 55.3% (active) in assay [8]. Also, the inhibition of aggregation in [2] was 14.2% (inactive). Moreover, the values for the nuclei count in assay [2] and in assay [3] were 81.7% and 113%, respectively. The fluorescence slope in [4] is -0.533 (inactive). Besides, the NADPH fluorescence slope in assay [5] is -5e-05 (inactive). Besides, in assay [6], the slope is 0.00729 (inactive).

As to `COc1ccccc1N(CC(=O)NC1CCCCC1)C(=O)c1cnn(C(C)C)c1`, the cell count in assay [1] was 526. In addition, the inhibition in assay [1] is 2.5% (inactive); in assay [3], -128% (inactive); in [7] it was -9.99% (inactive); in assay [8] it was -3.91% (inactive). For the same compound, in assay [2], the inhibition of aggregation is 3.2% (inactive). In addition, the nuclei count stood at 102% in assay [2] and 157% in [3]. Besides, the fluorescence slope in [4] was -0.598 (inactive). Also, in [5], the NADPH fluorescence slope was 9.1e-06 (inactive). For the same compound, the slope in assay [6] is 0.00634 (inactive).

In turn, `CCC(C(=O)N1CCC2(CC1)OCCO2)c1ccccc1` (stereo not given) came in with a cell count in [1] of 391. Also, the inhibition in [1] is 8.2% (inactive); in assay [3], -81.6% (inactive); in assay [7], 14.2% (inactive); in [8] it was 7.25% (inactive). Also, in assay [2], the inhibition of aggregation was 18.1% (inactive). For the same compound, the nuclei count turned out to be 111% in assay [2] and 99.5% in assay [3]. In assay [4], the fluorescence slope was -0.381 (inactive). Further, the NADPH fluorescence slope in assay [5] was -2.6e-05 (inactive). For the same compound, the slope in assay [6] is 0.00492 (inactive).

In turn, `O=c1[nH]c(=O)n(Cc2ccc(F)cc2)c(O)c1C=NCCCN1CCOCC1` yielded a cell count in [1] of 728. The inhibition in assay [1] is -22.4% (inactive); in assay [3], 35.3% (inactive); in [7], -0.0843% (inactive); in assay [8], 3.86% (inactive). For the same compound, in assay [2], the inhibition of aggregation was 4.6% (inactive). In addition, the nuclei count in [2] came out at 105%; in [3] it was 101%. The fluorescence slope in [4] was -0.441 (inactive). Moreover, the NADPH fluorescence slope in [5] is 1.3e-06 (inactive). Further, in [6], the slope is 0.00502 (inactive).

In the case of `CN(C)c1cc(N)c2c(n1)CCC2` (tested in a mixture with another compound), the cell count in assay [1] came to 443. In addition, the inhibition in assay [1] was -0.3% (inactive); in [3], -17.4% (inactive); in assay [7], 11.4% (inactive); in assay [8], 17.8% (inactive). Moreover, the inhibition of aggregation in assay [2] was -9% (inactive). Besides, the nuclei count in [2] is 98.2%; in [3], 124%. In addition, the fluorescence slope in [4] is -0.376 (inactive). Besides, in [5], the NADPH fluorescence slope was -5.8e-05 (inactive). The slope in assay [6] was 0.00598 (inactive).

For `Cc1ccc(C)c(NC2=NCCCS2)c1`, the cell count in assay [1] is 304. For the same compound, the inhibition in [1] was 9.3% (inactive); in [3], -82.5% (inactive); in assay [7], 17.2% (inactive); in [8], 22% (inactive). Besides, in [2], the inhibition of aggregation was 15.3% (inactive). For the same compound, the results for the nuclei count in assay [2] and in assay [3] were 92.5% and 91%, respectively. Besides, the fluorescence slope in assay [4] was -0.566 (inactive). Moreover, the NADPH fluorescence slope in [5] is 9.6e-06 (inactive). The slope in assay [6] is 0.00513 (inactive).

In assay [1], `CCOc1cc2[nH]c(=S)n(CCCC(=O)N3CCC4(CC3)OCCO4)c(=O)c2cc1OCC` gave a cell count of 429. Further, the inhibition was 9.4% (inactive) in assay [1], -41.4% (inactive) in assay [3], -5.57% (inactive) in [7] and 17.4% (inactive) in assay [8]. In assay [2], the inhibition of aggregation was -0.4% (inactive). The nuclei count was determined as 95.6% in [2] and 107% in assay [3]. Moreover, the fluorescence slope in assay [4] was -0.464 (inactive). In addition, in assay [5], the NADPH fluorescence slope is 7.5e-06 (inactive). In addition, the slope in [6] is 0.00495 (inactive).

In the case of `CCCC(C)C1C(C#N)=C(N)Oc2c1c(=O)oc1ccccc21` (stereo not given), the cell count in [1] was found to be 547. Also, the inhibition in assay [1] is -13.2% (inactive); in assay [3] it was -29.8% (inactive); in [7] it was 7.33% (inactive); in assay [8], 22.2% (inactive). For the same compound, in assay [2], the inhibition of aggregation is 9.9% (inactive). The nuclei count stood at 86.4% in assay [2] and 108% in assay [3]. For the same compound, in [4], the fluorescence slope was -0.422 (inactive). For the same compound, the NADPH fluorescence slope in assay [5] is 2.9e-06 (inactive). In assay [6], the slope was 0.00396 (inactive).

In [1], `CSc1ccc(CNC2CN3CCC2CC3)cc1` (stereo not given) returned a cell count of 350. Moreover, the inhibition in [1] is 0.2% (inactive); in assay [3], 32.3% (inactive); in [7] it was 12.2% (inactive); in assay [8] it was 24.5% (inactive). For the same compound, the inhibition of aggregation in assay [2] is -0.6% (inactive). Moreover, the figures for the nuclei count in assay [2] and in assay [3] were 103% and 102%, respectively. Moreover, the fluorescence slope in assay [4] is -0.421 (inactive); in [9], 0.00514 (inactive). Further, in [5], the NADPH fluorescence slope is -9.5e-05 (inactive).

In assay [1], `Cc1ccc(OCC(=O)NCCN2CCN(C(=O)COc3ccc(C)cc3)CC2)cc1` came in with a cell count of 635. In addition, the inhibition in [1] is -0.2% (inactive); in assay [3], -103% (inactive); in [7], -9.99% (inactive); in assay [8], -18.3% (inactive). Moreover, the inhibition of aggregation in [2] was 9.1% (inactive). The values for the nuclei count in assay [2] and in assay [3] were 94.7% and 103%, respectively. In addition, the fluorescence slope in [4] was -0.611 (inactive). The NADPH fluorescence slope in assay [5] is -2.9e-05 (inactive). Further, the slope in assay [6] was 0.00522 (inactive).
